From ChEMBL document CHEMBL4706687, “Synthesis and Pharmacological Evaluation of Novel Non-nucleotide Purine Derivatives as P2X7 Antagonists for the Treatment of Neuroinflammation” (J Med Chem, 2021)
Activity calls are given as the source filed them. The calls are words filed in the database; no cut-off is given here.

What was measured:
P2X purinoceptor 7 = biological target: T1, P2X purinoceptor 7 (Homo sapiens, UniProt Q99572); test: (§1) Antagonist activity at human P2X7 receptor expressed in HEK293 cells assessed as reduction in benzoyl-ATP-induced intracellular Ca2+ level by Fura-2 dye based fluorescence assay; assay type: cell-based
T1 sequence (Q99572 whole entry): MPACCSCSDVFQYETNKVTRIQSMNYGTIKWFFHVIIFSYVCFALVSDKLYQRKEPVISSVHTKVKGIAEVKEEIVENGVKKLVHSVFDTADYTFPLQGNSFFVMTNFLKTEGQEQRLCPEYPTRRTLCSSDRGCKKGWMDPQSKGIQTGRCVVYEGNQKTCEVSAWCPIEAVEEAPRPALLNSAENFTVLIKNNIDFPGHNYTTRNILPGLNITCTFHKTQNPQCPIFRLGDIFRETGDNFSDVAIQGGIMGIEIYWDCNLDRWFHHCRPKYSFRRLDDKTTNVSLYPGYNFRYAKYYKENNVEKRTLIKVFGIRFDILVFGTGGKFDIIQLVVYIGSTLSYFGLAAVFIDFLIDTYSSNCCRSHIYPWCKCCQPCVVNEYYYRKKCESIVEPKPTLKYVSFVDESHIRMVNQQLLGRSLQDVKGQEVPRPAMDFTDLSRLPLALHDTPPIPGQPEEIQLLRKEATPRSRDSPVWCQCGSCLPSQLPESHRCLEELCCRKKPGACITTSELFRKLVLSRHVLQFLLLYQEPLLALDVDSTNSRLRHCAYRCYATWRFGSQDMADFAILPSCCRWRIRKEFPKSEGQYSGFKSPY
How it was run: (§2)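 hP2X7-HEK293 cells 24–48 h after seeding, loaded with Fura-2-AM 8 μM for 1 h, then washed in Mg²⁺-free Tyrode (2 mM CaCl₂, pH 7.4) for 15–30 min with compound present. Excitation 340/380 nm, emission 520 nm. Basal recording, then BzATP injected (100 μM final). [Ca²⁺]c from Grynkiewicz equation. Blockade as percent of BzATP peak in Tyrode-only wells; triplicates.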

[1] = biological target: T2, P2X purinoceptor 7 (Homo sapiens) (UniProt Q99572); test: as §1; assay type: cell-based; settings: filed as antagonist; how it was run: as §2
T2 sequence (whole entry): T1 sequence (Q99572 whole entry)

[2] = biological target: T3, P2X purinoceptor 2 (Rattus norvegicus) (UniProt P49653); test: Antagonist activity at rat P2X2 receptor expressed in Xenopus laevis oocytes assessed as reduction in ATP-induced channel currents at 100 uM by TEVC electrophysiology assay relative to control; assay type: cell-based; settings: Oocyte
T3 sequence (whole entry): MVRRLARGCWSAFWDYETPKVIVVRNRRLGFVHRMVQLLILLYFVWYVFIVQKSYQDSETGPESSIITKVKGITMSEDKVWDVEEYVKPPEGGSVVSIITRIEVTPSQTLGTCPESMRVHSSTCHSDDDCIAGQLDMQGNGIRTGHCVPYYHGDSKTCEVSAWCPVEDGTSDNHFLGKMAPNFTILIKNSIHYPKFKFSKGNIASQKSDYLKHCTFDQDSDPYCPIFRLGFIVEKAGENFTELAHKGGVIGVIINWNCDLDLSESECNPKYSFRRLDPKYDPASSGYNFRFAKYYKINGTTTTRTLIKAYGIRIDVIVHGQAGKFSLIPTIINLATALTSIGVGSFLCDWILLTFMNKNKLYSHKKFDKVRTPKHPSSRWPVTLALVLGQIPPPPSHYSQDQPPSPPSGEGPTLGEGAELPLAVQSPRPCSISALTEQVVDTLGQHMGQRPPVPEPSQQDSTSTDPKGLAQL
How it was run: (§3)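 Two-electrode voltage clamp at −70 mV in low divalent-cation solution, oocytes incubated 1–2 days at 16–18 °C after 50 nL cRNA injection: rP2X1 and rP2X4 at 0.5 mg/mL, rP2X2 0.1 mg/mL, rP2X7 25 μg/mL. ATP 10 μM for rP2X1 and rP2X2, 30 μM for rP2X4 and rP2X7. Compound applied 3 min without perfusion. Currents normalized to control; three oocytes from two frogs.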

Peritoneal macrophage = test: Inhibition of Il-1beta production in LPS-stimulated C57BL/6 mouse peritoneal macrophages pre-incubated for 15 mins followed by ATP addition for 30 mins by ELISA method; assay type: functional, tissue-based; settings: time 45.0 min
How it was run: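 Thioglycolate-elicited peritoneal macrophages from 6–8-week male C57BL/6 mice, 3 × 10⁵ cells/well. Primed 4 h with LPS 1 μg/mL (E. coli 026:B6), then serum-free DMEM with compound for 15 min, then ATP for 30 min. Supernatant IL-1β measured by ELISA, expressed as percent of ATP-only control. Triplicates from three mice.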

[3] = biological target: T2, P2X purinoceptor 7 (Homo sapiens); test: Antagonist activity at human P2X7 receptor expressed in HEK293 cells assessed as reduction in benzoyl-ATP-induced YO-PRO-1 dye uptake at 10 uM pre-incubated for 20 mins before YO-PRO-1 addition and measured after 25 mins by fluorescence plate reader analysis relative to control; assay type: cell-based; settings: filed as antagonist, time 45.0 min
How it was run: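 Stably transfected hP2X7-HEK293 cells, 48 h after seeding, in Mg²⁺-free Krebs-HEPES (0.2 mM CaCl₂, pH 7.4). Compound preincubation 20 min, then YO-PRO-1 2 μM, then BzATP 30 μM. Fluorescence at 485/520 nm read for 25 min. Each well normalized to Fmax (0.5% Triton X-100) and Fmin (2 M MnCl₂): F = (Fx − F0)/(Fmax − Fmin). Triplicates from three cultures. IC50 is the concentration halving BzATP-induced uptake.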

[4] = biological target: T2, P2X purinoceptor 7 (Homo sapiens); test: Antagonist activity at human P2X7 receptor expressed in Xenopus laevis oocytes assessed as reduction in ATP-induced channel currents at 100 uM by TEVC electrophysiology assay relative to control; assay type: cell-based; settings: Oocyte, filed as antagonist
How it was run: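 Oocytes injected with 50 nL His-tagged hP2X7 cRNA (0.5 mg/mL), kept 1–2 days at 16–18 °C. Recorded in low divalent-cation solution (90 mM NaCl, 0.5 mM CaCl₂, 5 mM HEPES) at −70 mV. ATP 300 μM for 2 s after 3 min static compound incubation. Current normalized to control amplitude. Triplicates from three oocytes, two frogs.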

[5] = biological target: T4, P2X purinoceptor 1 (Rattus norvegicus) (UniProt P47824); test: Antagonist activity at rat P2X1 receptor expressed in Xenopus laevis oocytes assessed as reduction in ATP-induced channel currents at 100 uM by TEVC electrophysiology assay relative to control; assay type: cell-based; settings: Oocyte; how it was run: as §3
T4 sequence (whole entry): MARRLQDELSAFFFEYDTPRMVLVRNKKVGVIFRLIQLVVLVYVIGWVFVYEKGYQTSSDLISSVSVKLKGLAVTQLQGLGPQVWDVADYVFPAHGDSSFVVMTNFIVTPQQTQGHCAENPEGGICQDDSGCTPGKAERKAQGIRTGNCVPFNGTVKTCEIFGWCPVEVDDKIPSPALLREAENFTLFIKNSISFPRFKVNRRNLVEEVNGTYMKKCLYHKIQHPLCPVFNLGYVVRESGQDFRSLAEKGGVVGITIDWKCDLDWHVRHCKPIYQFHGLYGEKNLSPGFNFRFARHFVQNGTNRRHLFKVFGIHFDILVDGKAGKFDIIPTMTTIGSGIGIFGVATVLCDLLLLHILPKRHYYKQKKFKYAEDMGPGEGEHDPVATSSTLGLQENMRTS

## O=C(Cn1cnc2c(Cl)ncnc21)c1ccc(Cl)cc1Cl
P2X purinoceptor 7
  IC50: 13.7 µM
[1]
  inhibition: Dose-dependent effect
[2]
  inhibition: inactive
Peritoneal macrophage
  inhibition: Dose-dependent effect
[3]
  inhibition: 63%
[4]
  inhibition: 47%
[5]
  inhibition: inactive
